Assay results of several laboratories.
Each line is one published result; the experiments were not run side by side.
Target: Histamine H1 receptor (HRH1, Homo sapiens, UniProt P35367)

CN1CCC(C(c2ccccc2)c2ccccc2)CC1  kon (binding): 3.33e+06 M⁻¹ s⁻¹
CCN(CC)CCCC[C@H](NC(=O)[C@H](CC(C)C)NC(=O)[C@H](C)NC(=O)[C@H](Cc1ccccc1)NC(=O)c1ccc(C(C)(C)C)cc1)C(=O)N[C@@H](CO)C(=O)OC  inhibition (ligand displacement; radioligand; 10 µM): -6%
COc1ccc(C(=O)NCc2cc(C(C)C)no2)cc1OC1CCN(C)CC1  inhibition (ligand displacement; radioligand; 10 µM): 37%
C[C@H](C(=O)N[C@H]1COc2ccccc2[C@@H]1S(C)(=O)=O)c1ccc(F)cc1  inhibition (cell-free assay; 10 µM): -5%
CC(Cc1ccccc1)NCCn1cnc2c1c(=O)n(C)c(=O)n2C (stereo not shown)  inhibition (ligand displacement; radioligand; 10 µM): 12%
c1ccc(C(NCCNC(c2ccccc2)c2ccccc2)c2ccccc2)cc1  inhibition (cell-free assay; 10 µM): 81%
Cc1c(N2CCNCC2)nc2ccc(Br)cc2c1C(=O)NC[C@H](CCC(=O)O)c1ccccc1Cl  inhibition (ligand displacement; 10 µM): 17.5%
Nc1ncc(-c2nc(N3CCOCC3)nc(N3CCOCC3)n2)c(C(F)F)n1  remaining signal (cell-free assay; radioligand; 10 µM): 99.1%
COCc1c(-c2cc3cc(C)cc(OC)c3s2)c2c(N)ncnn2c1CN1CCNC(=O)C1  inhibition (ligand displacement; radioligand; 10 µM): 26%
COc1ccc(S(=O)(=O)N2CCCCC2)cc1C  inhibition (ligand displacement; radioligand; 10 µM): < 30%
CC(C)N1CCC[C@H]1CNC(=O)c1cn(C2CCCC2)c(=O)c2c1c1ccccc1n2C  inhibition (ligand displacement; radioligand; 10 µM): 22%
N#CC1(c2ccccn2)CCN(Cc2cc(C(=O)O)c(=O)n3ccccc23)CC1  inhibition (cell-free assay; 10 µM): 28.4%
Clc1ccc2c(C3CCN(CCc4c[nH]c5ccccc45)CC3)c[nH]c2c1  inhibition (ligand displacement; radioligand; 10 µM): 100%
